Measurements taken from ChEMBL document CHEMBL4184234, “Synthesis of novel (-)-epicatechin derivatives as potential endothelial GPER agonists: Evaluation of biological effects” (Bioorg Med Chem Lett, 2018).
The source made the active and inactive calls. The calls are words filed in the database; no cut-off is given here.

How the values were obtained:
Bos taurus [1] = organism: Bos taurus; test: Agonist activity at GPER in BCAEC assessed as increase in nitric oxide production at 1 uM incubated for 10 mins by nitrate/nitrite fluorometric assay relative to untreated (-)-epicatechin
In short: (§1)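 BCAEC given 1 μM ligand for 10 min, with 1 μM (−)-epicatechin as reference; GPER blockade by 30 min pre-incubation with 1 μM G15 before ligand. Nitrates/nitrites in supernatant measured as surrogate of NO synthesis. Values normalized to control (set to 1) or to Epi (100%). Mean ± SEM, n=5 per group.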

Bos taurus [2] = organism: Bos taurus; test: Agonist activity at GPER in BCAEC assessed as increase in eNOS Ser1179 phosphorylation at 1 uM incubated for 10 mins by Western blot relative to untreated (-)-epicatechin
In short: (§2)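 Bovine coronary artery endothelial cells stimulated 10 min with 1 μM ligand; (−)-epicatechin at 1 μM as reference. For GPER blockade, cells pre-incubated 30 min with G15 (1 μM) before ligand. Ser1179-phosphorylated eNOS immunodetected by Western blot. Control set to 1, or Epi set to 100% with derivatives expressed as percent of Epi. Mean ± SEM, n=5 per group.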

Bos taurus [3] = organism: Bos taurus; test: Agonist activity at GPER in BCAEC assessed as increase in nitric oxide production at 1 uM pre-incubated with 1 uM GPER antagonist G15 for 30 mins followed by compound incubation for 10 mins by nitrate/nitrite fluorometric assay relative to untreated control; parameters: scale not given: the % may be the effect or the level left; in short: as §1
Bos taurus [4] = organism: Bos taurus; test: Agonist activity at GPER in BCAEC assessed as increase in eNOS Ser1179 phosphorylation at 1 uM pre-incubated with 1 uM GPER antagonist G15 for 30 mins followed by compound incubation for 10 mins by Western blot relative to untreated control; parameters: scale not given: the % may be the effect or the level left; in short: as §2
Bos taurus [5] = organism: Bos taurus; test: Binding affinity to GPER in BCAEC protein extracts using compound loaded on to affinity chromatography Agarose columns incubated overnight at 4 degC with mild tumbling by Coomassie-blue staining based SDS-PAGE and Western blot method
In short: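 Propargyl derivative coupled to agarose-azide beads by click chemistry; coupling gauged by fluorescence of washings against an external calibration curve. Three control columns lacked ligand and/or copper sulfate/ascorbate. BCAEC protein extract (0.8–1.0 mg) loaded, overnight 4 °C with mild tumbling. Washed with 5 mM EDTA/0.5% SDS/250 mM NaCl in PBS pH 7.5, then PBS. Eluted in PBS with 8 M urea, concentrated, run on SDS-PAGE with Coomassie staining. Western blot used monoclonal GPER antibody.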

`CS(=O)(=O)O[C@@H]1Cc2c(O)cc(O)cc2O[C@@H]1c1ccc(O)c(O)c1` showed an Activity (Bos taurus [1]) of 54.5%, an Activity (Bos taurus [2]) of 64.8% and an Activity (Bos taurus [3]) of 41.8%. It also gave an Activity (Bos taurus [4]) of 53%.
`C#CCOc1cc(OCC#C)c2c(c1)O[C@H](c1ccc(OCC#C)c(OCC#C)c1)[C@H](OCC#C)C2` gave an Activity (Bos taurus [1]) of 102%, an Activity (Bos taurus [2]) of 92.6% and an Activity (Bos taurus [3]) of 60%. It also gave an Activity (Bos taurus [4]) of 54.8%.
`Oc1cc(O)c2c(c1)O[C@H](c1ccc(O)c(O)c1)[C@H](O)C2` was tested, and the Activity (Bos taurus [3]) was 60%, the Activity (Bos taurus [4]) was 55.6% and the Activity (Bos taurus [5]) was “Active”.
For `C#CCOc1cc(OCC#C)c2c(c1)O[C@H](c1ccc(OCC#C)c(OCC#C)c1)[C@H](O)C2`, the Activity (Bos taurus [1]) was 107%, the Activity (Bos taurus [2]) was 111% and the Activity (Bos taurus [3]) was 63.6%. The Activity (Bos taurus [4]) was 57.4%.
Compound `C#CCO[C@@H]1Cc2c(O)cc(O)cc2O[C@@H]1c1ccc(O)c(O)c1` has an Activity (Bos taurus [1]) of 142%, an Activity (Bos taurus [2]) of 137% and an Activity (Bos taurus [3]) of 70.9%. It also gave an Activity (Bos taurus [4]) of 59.3%.
